Assay results from ChEMBL document CHEMBL3745713, “Bromotyrosine-derived metabolites from an Indonesian marine sponge in the family Aplysinellidae (Order Verongiida)” (Bioorg Med Chem Lett, 2016).

Key:
[1] = Cytotoxicity against human A2780S/CP5 cells assessed as cell growth at 5 uM measured at 72 hrs by CyQuant proliferation assay relative to control; assay type: functional; settings: A2780S/CP5, 72 h, read-out: Activity
Outline: (§1)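 Single-concentration screen at 50 and 5 μM across the cancer lines and normal mouse NIH3T3 fibroblasts. Cell growth was read by CyQuant proliferation assay at 72 h. Values are expressed relative to DMSO-treated control. Done in triplicate, one experiment (n=1).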

[2] = tested on: MCF7; assay: Cytotoxicity against human MCF7 cells assessed as cell growth at 50 uM measured at 72 hrs by CyQuant proliferation assay relative to control; assay type: functional; settings: MCF7, 72 h, read-out: Activity; outline: as §1
[3] = Cytotoxicity against human A2780S cells assessed as cell growth at 5 uM measured at 72 hrs by CyQuant proliferation assay relative to control; assay type: functional; settings: A2780, 72 h, read-out: Activity; outline: as §1
[4] = Cytotoxicity against human A2780S cells assessed as cell growth at 50 uM measured at 72 hrs by CyQuant proliferation assay relative to control; assay type: functional; settings: A2780, 72 h, read-out: Activity; outline: as §1
[5] = biological target: Beta-secretase 1 (Homo sapiens) (UniProt P56817); assay: Inhibition of BACE1 (unknown origin) using BACE ED as substrate at 30.6 uM by EFC assay
Beta-secretase 1 (Homo sapiens), sequence (P56817 whole entry): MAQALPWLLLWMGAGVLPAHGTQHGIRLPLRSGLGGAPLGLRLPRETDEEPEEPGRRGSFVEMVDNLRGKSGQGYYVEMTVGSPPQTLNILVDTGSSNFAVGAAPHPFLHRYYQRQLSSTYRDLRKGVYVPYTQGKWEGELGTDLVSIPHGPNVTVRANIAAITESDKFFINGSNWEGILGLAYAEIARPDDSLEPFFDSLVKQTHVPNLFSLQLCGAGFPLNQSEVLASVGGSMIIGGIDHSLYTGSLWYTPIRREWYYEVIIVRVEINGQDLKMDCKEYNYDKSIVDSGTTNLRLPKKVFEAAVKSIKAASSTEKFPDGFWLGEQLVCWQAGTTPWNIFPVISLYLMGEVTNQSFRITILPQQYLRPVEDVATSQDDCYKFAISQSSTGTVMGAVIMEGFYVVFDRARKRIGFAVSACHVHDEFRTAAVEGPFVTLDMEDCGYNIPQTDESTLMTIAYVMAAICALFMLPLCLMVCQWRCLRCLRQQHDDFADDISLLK

[6] = tested on: MCF7; assay: Cytotoxicity against human MCF7 cells assessed as cell growth at 5 uM measured at 72 hrs by CyQuant proliferation assay relative to control; assay type: functional; settings: MCF7, 72 h, read-out: Activity; outline: as §1
[7] = Cytotoxicity against human A2780S/CP5 cells assessed as cell growth at 50 uM measured at 72 hrs by CyQuant proliferation assay relative to control; assay type: functional; settings: A2780S/CP5, 72 h, read-out: Activity; outline: as §1
[8] = Cytotoxicity against mouse NIH/3T3 cells assessed as cell growth at 50 uM measured at 72 hrs by CyQuant proliferation assay relative to control; assay type: cell-based, NIH3T3; settings: read-out: Activity; outline: as §1
[9] = Cytotoxicity against human U251MG cells assessed as cell growth at 5 uM measured at 72 hrs by CyQuant proliferation assay relative to control; assay type: functional; settings: U-251, 72 h, read-out: Activity; outline: as §1
[10] = tested on: A549; assay: Cytotoxicity against human A549 cells assessed as cell growth at 5 uM measured at 72 hrs by CyQuant proliferation assay relative to control; assay type: functional; settings: A549, 72 h, read-out: Activity; outline: as §1
[11] = Cytotoxicity against mouse NIH/3T3 cells assessed as cell growth at 5 uM measured at 72 hrs by CyQuant proliferation assay relative to control; assay type: cell-based, NIH3T3; settings: read-out: Activity; outline: as §1
[12] = Cytotoxicity against human U251MG cells assessed as cell growth at 50 uM measured at 72 hrs by CyQuant proliferation assay relative to control; assay type: functional; settings: U-251, 72 h, read-out: Activity; outline: as §1
[13] = tested on: A549; assay: Cytotoxicity against human A549 cells assessed as cell growth at 50 uM measured at 72 hrs by CyQuant proliferation assay relative to control; assay type: functional; settings: A549, 72 h, read-out: Activity; outline: as §1
[14] = Cytotoxicity against human A2780S/CP5 cells by CyQuant proliferation assay; assay type: functional, cell-based
Outline: (§2)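 CyQuant proliferation assay in A2780S, cisplatin-resistant A2780CP (SCP5) and U251MG cells. Cells were exposed to varying concentrations, maximum 50 μM, and compared with solvent-only treated cells. IC50 was determined from triplicates, two independent experiments (n=2).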

[15] = biological target: Beta-secretase 1 (Homo sapiens) (UniProt P56817); assay: Inhibition of BACE1 (unknown origin) using BACE ED as substrate at 48.3 uM by EFC assay
[16] = Cytotoxicity against human U251MG cells by CyQuant proliferation assay; assay type: functional, cell-based; settings: U-251; outline: as §2
[17] = Cytotoxicity against human A2780S cells by CyQuant proliferation assay; assay type: functional, cell-based; settings: A2780; outline: as §2
[18] = biological target: Beta-secretase 1 (Homo sapiens) (UniProt P56817); assay: Inhibition of BACE1 (unknown origin) using BACE ED as substrate at 42 uM by EFC assay
[19] = biological target: Beta-secretase 1 (Homo sapiens) (UniProt P56817); assay: Inhibition of BACE1 (unknown origin) using BACE ED as substrate at 39.6 uM by EFC assay
[20] = Cytotoxicity against mouse NIH/3T3 cells assessed as cell growth at 25 uM measured at 72 hrs by CyQuant proliferation assay relative to control; assay type: cell-based, NIH3T3; settings: read-out: Activity
[21] = Cytotoxicity against human A2780S cells assessed as cell growth at 25 uM measured at 72 hrs by CyQuant proliferation assay relative to control; assay type: functional; settings: A2780, 72 h, read-out: Activity
[22] = tested on: MCF7; assay: Cytotoxicity against human MCF7 cells assessed as cell growth at 25 uM measured at 72 hrs by CyQuant proliferation assay relative to control; assay type: functional; settings: MCF7, 72 h, read-out: Activity
[23] = Cytotoxicity against human U251MG cells assessed as cell growth at 25 uM measured at 72 hrs by CyQuant proliferation assay relative to control; assay type: functional; settings: U-251, 72 h, read-out: Activity
[24] = tested on: A549; assay: Cytotoxicity against human A549 cells assessed as cell growth at 25 uM measured at 72 hrs by CyQuant proliferation assay relative to control; assay type: functional; settings: A549, 72 h, read-out: Activity
[25] = Cytotoxicity against human A2780S/CP5 cells assessed as cell growth at 25 uM measured at 72 hrs by CyQuant proliferation assay relative to control; assay type: functional; settings: A2780S/CP5, 72 h, read-out: Activity
[26] = biological target: Beta-secretase 1 (Homo sapiens) (UniProt P56817); assay: Inhibition of BACE1 (unknown origin) using BACE ED as substrate at 42.6 uM by EFC assay
[27] = biological target: Beta-secretase 1 (Homo sapiens) (UniProt P56817); assay: Inhibition of BACE1 (unknown origin) using BACE ED as substrate at 31.8 uM by EFC assay
[28] = Cytotoxicity against mouse NIH/3T3 cells assessed as cell growth at 20 uM measured at 72 hrs by CyQuant proliferation assay relative to control; assay type: cell-based; settings: nih3t3, 72 h
[29] = Cytotoxicity against human A2780S cells assessed as cell growth at 20 uM measured at 72 hrs by CyQuant proliferation assay relative to control; assay type: functional; settings: A2780, 72 h, read-out: Activity
[30] = Cytotoxicity against human U251MG cells assessed as cell growth at 20 uM measured at 72 hrs by CyQuant proliferation assay relative to control; assay type: functional; settings: U-251, 72 h, read-out: Activity
[31] = Cytotoxicity against human A2780S/CP5 cells assessed as cell growth at 20 uM measured at 72 hrs by CyQuant proliferation assay relative to control; assay type: functional; settings: A2780S/CP5, 72 h, read-out: Activity
[32] = tested on: MCF7; assay: Cytotoxicity against human MCF7 cells assessed as cell growth at 20 uM measured at 72 hrs by CyQuant proliferation assay relative to control; assay type: functional; settings: MCF7, 72 h, read-out: Activity
[33] = tested on: A549; assay: Cytotoxicity against human A549 cells assessed as cell growth at 20 uM measured at 72 hrs by CyQuant proliferation assay relative to control; assay type: functional; settings: A549, 72 h, read-out: Activity
[34] = biological target: Beta-secretase 1 (Homo sapiens) (UniProt P56817); assay: Inhibition of BACE1 (unknown origin) using BACE ED as substrate at 41.9 uM by EFC assay
[35] = biological target: Beta-secretase 1 (Homo sapiens) (UniProt P56817); assay: Inhibition of BACE1 (unknown origin) using BACE ED as substrate at 41.7 uM by EFC assay
[36] = biological target: Beta-secretase 1 (Homo sapiens) (UniProt P56817); assay: Inhibition of BACE1 (unknown origin) using BACE ED as substrate at 31.4 uM by EFC assay

| Structure (SMILES) | growth at 5 µM [1] | growth at 50 µM [2] | growth at 5 µM [3] | growth at 50 µM [4] | growth at 5 µM [6] | growth at 50 µM [7] | viability at 72 h, 50 µM [8] | growth at 5 µM [9] | growth at 5 µM [10] | viability at 72 h, 5 µM [11] | growth at 50 µM [12] | growth at 50 µM [13] | other results |
| --- | --- | --- | --- | --- | --- | --- | --- | --- | --- | --- | --- | --- | --- |
| CCCCC(C)CCC/C=C\CCCCCCC(=O)NCCc1cc(Br)c(OCCCNC(=O)C2=NO[C@@]3(C=C(Br)C(OC)=C(Br)[C@H]3O)C2)c(Br)c1 (stereo not given in full) | 105% | 104% | 82% | 76% | 105% | 66% | 98% | 98% | 98% | 100% | 90% | 104% | inhibition [5]: 60% |
| CNCCCOc1c(Br)cc(CCNC(=O)/C(Cc2ccc(O)c(Br)c2)=N/O)cc1Br | 94% | 69% | 82% | 26% | 100% | 51% | 105% | 111% | 97% | 99% | 40% | 64% | IC50 [14]: > 50 µM; inhibition [15]: 48%; IC50 [16]: > 50 µM; IC50 [17]: > 50 µM |
| COc1c(Br)cc(C/C(=N\O)C(=O)NCCCOc2c(Br)cc(CCN)cc2Br)c(O)c1Br | 96% | 27% | 60% | 9% | 97% | 9% | 104% | 111% | 96% | 102% | 20% | 21% | IC50 [14]: 40 µM; inhibition [18]: 36%; IC50 [16]: 50 µM; IC50 [17]: 20 µM |
| CNCCCOc1c(Br)cc(CCNC(=O)/C(Cc2cc(Br)c(OC)c(Br)c2)=N/O)cc1Br | 29% | 58% | 11% | 13% | 50% | 10% | 3% | 17% | 42% | 101% | 30% | 11% | inhibition [18]: 74% |
| COC1=C(Br)[C@@H](O)[C@]2(C=C1Br)CC(C(=O)NCCCOc1c(Br)cc(CCNC(=N)N)cc1Br)=NO2 | 45% | 24% | 78% | 12% | 98% | 8% | 25% | 94% | 85% | 100% | 32% | 48% | inhibition [19]: 40% |
| CCCCCCC(C)CCCCCCCCC(=O)NCCc1cc(Br)c(OCCCNC(=O)C2=NO[C@@]3(C=C(Br)C(OC)=C(Br)[C@H]3O)C2)c(Br)c1 (stereo not given in full) | 100% | 109% | 90% | 88% | 106% | 78% | 102% | 100% | 82% | 98% | 101% | 106% | – |
| O=C(CCCCCCC(=O)Nc1ccccc1)NO [VORINOSTAT] | – | – | – | – | – | – | – | – | – | – | – | – | viability at 72 h, 25 µM [20]: 46%; growth at 25 µM [21]: 23%; growth at 25 µM [22]: 52%; growth at 25 µM [23]: 20%; growth at 25 µM [24]: 51%; growth at 25 µM [25]: 18% |
| COc1c(Br)cc(C/C(=N\O)C(=O)NCCc2cc(Br)c(OCCCN)c(Br)c2)cc1Br | 78% | 26% | 81% | 11% | 95% | 12% | 16% | 107% | 92% | 105% | 24% | 24% | inhibition [26]: 62% |
| COC1=C(Br)[C@@H](O)[C@]2(C=C1Br)CC(C(=O)NCCCOc1c(Br)cc(CCNC(=O)CCCCCCCCCCCC(C)C)cc1Br)=NO2 | 68% | 64% | 77% | 18% | 103% | 48% | 95% | 98% | 88% | 88% | 80% | 85% | inhibition [27]: 57% |
| COc1cc([C@@H]2c3cc4c(cc3[C@@H](O[C@@H]3O[C@@H]5CO[C@@H](C)O[C@H]5[C@H](O)[C@H]3O)[C@H]3COC(=O)[C@H]23)OCO4)cc(OC)c1O [ETOPOSIDE] | – | – | – | – | – | – | – | – | – | – | – | – | Activity [28]: 46%; growth at 20 µM [29]: 35%; growth at 20 µM [30]: 21%; growth at 20 µM [31]: 33%; growth at 20 µM [32]: 46%; growth at 20 µM [33]: 49% |
| COC1=C(Br)[C@@H](O)[C@]2(C=C1Br)CC(C(=O)NCCCOc1c(Br)cc(C(=O)O)cc1Br)=NO2 | 33% | 60% | 37% | 21% | 86% | 25% | 29% | 101% | 81% | 94% | 39% | 68% | inhibition [34]: 35% |
| COC1=C(Br)[C@@H](O)[C@]2(C=C1Br)CC(C(=O)NCCCOc1c(Br)cc(CCN)cc1Br)=NO2 [ARAPLYSILLIN 1] | 11% | 71% | 8% | 14% | 36% | 22% | 7% | 32% | 16% | 38% | 30% | 17% | inhibition [35]: 27% |
| CCCCCCC(C)CCCCCCCC(=O)NCCc1cc(Br)c(OCCCNC(=O)C2=NO[C@@]3(C=C(Br)C(OC)=C(Br)[C@H]3O)C2)c(Br)c1 (stereo not given in full) | 109% | 101% | 85% | 87% | 104% | 79% | 95% | 99% | 89% | 94% | 97% | 105% | inhibition [36]: 70% |
